Reference: publication PMC4059252 (Journal of Medicinal Chemistry, 2014)

Experiment: Metal cation competition
Format: physicochemical
Summary of the method: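 200 μM ligand (1 mL) was labelled with 30–50 μCi neutralised 89Zr for 1 h at room temperature, and complete labelling was confirmed by radio-TLC. 200 μL aliquots were mixed with 200 μL 1 mM metal salt (e.g. CoCl2) at pH 7.4 and incubated at 37 °C with agitation. Radio-TLC at 1 h, 1, 5, 7 d gave % intact complex. Mean and SD from two experiment sets.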

In the case of `CC(=O)N(O)CCCCCNC(=O)CCC(=O)N(O)CCCCCNC(=O)CCC(=O)N(O)CCCCCN` [DFO, desferrioxamine B], the “^89Zr^4+ released” value (after 7 days of incubation with FeCl3) is reported as greater than 50% and the “^89Zr^4+ released” value (in the presence of Ga^3+) is reported as roughly 9%.
